The nature of data set [1]: Selectivity ratio of IC50 for mouse J774 cells to IC50 for epimastigote stage of Trypanosoma cruzi CL-B5. Format: ADME, cell-based. The conditions noted are these: J774 cells versus Trypanosoma cruzi CL-B5 epimastigotes, read-out: Ratio IC50.
For data set [2], the system named is Trypanosoma cruzi. The experiment in a line: Trypanosomicidal activity against epimastigote stage of Trypanosoma cruzi CL-B5 after 72 hrs by beta-galactosidase reporter gene assay. Particulars: CL-B5, 72 h. It is filed as functional, organism-based. Summed up:
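Epimastigotes from cultures not yet in stationary phase, seeded at 2 x 10^5/mL with drugs at 28 °C for 72 h. CPRG then added (200 µM final) for 6 h at 37 °C and absorbance read at 595 nm. Each concentration tested in triplicate, two independent experiments; IC50 and AE% calculated.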

Data set [3] deals with J774. The experiment in a line: Cytotoxicity against mouse J774 cells assessed as cell viability after 48 hrs by resazurin assay. It is filed as cell-based. The conditions noted are these: J774, 48 h. Summed up: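 J774 macrophages grown in RPMI 1640 with 10% heat-inactivated FBS, penicillin and streptomycin at 37 °C, 5% CO2, and harvested pre-confluence with trypsin. Seeded at 5x10^4 cells/well and left to attach 24 h. Exposed to a range of drug concentrations for 48 h. Resazurin solution (2 mM stock, in PBS pH 7) added for 3 h. Absorbance read at 490 and 595 nm with background subtracted. Triplicates; %C and IC50 calculated.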

SMILES strings stand for the structures. Some results are limits rather than exact numbers.

Regarding `COC(=O)c1cc(O)ccc1O` [METHYL 2,5-DIHYDROXYBENZOATE], in data set [1], the selectivity ratio stood at 2.6. In addition, the IC50 (commonly the concentration that inhibits the measured activity by half) in data set [2] is 98 µM; in data set [3] it was over 256 µM.
Consider `COc1ccc(OC)c(CO)c1`, for which the IC50 in data set [2] and in data set [3] was over 256 µM in each case.
On to `COC(=O)c1cc(O)cc(O)c1` [METHYL 3,5-DIHYDROXYBENZOATE], for which the IC50 in data set [2] and in data set [3] was over 256 µM in each case.
As for `COc1ccc(OC)c(CCc2ccccc2)c1`, the selectivity ratio in data set [1] stood at 5.5. The IC50 in data set [2] is 46.5 µM; in data set [3] it was over 256 µM.
Consider `O=C(O)c1cc(O)ccc1O` [GENTISIC ACID], for which the IC50 in data set [2] and in data set [3] was over 256 µM in each case.
Take `C=Cc1cc(OC)ccc1OC`: the IC50 in data set [2] and in data set [3] was over 256 µM throughout.
In the case of `Oc1ccc(CCc2cccc(O)c2)cc1` [LUNULARIN], the selectivity ratio in data set [1] was 3.4. For the same compound, the values for the IC50 in data set [2] and in data set [3] were 152 µM and over 512 µM, respectively.
Regarding `Oc1ccc(CCc2ccccc2)cc1`, the selectivity ratio in data set [1] worked out at 3.3. For the same compound, the IC50 in data set [2] was found to be 123 µM; in data set [3], 407 µM.
Take `Oc1ccc(O)cc1` [HYDROQUINONE]: the selectivity ratio in data set [1] is 6.3. Further, the figures for the 50% inhibitory concentration (IC50) in data set [2] and in data set [3] were 19.5 µM and 123 µM, respectively.
With `COc1ccc(OC)c(C(=O)O)c1`, the IC50 in data set [2] and in data set [3] was over 256 µM in each case.

These data come from ChEMBL document CHEMBL3414428, “Bond-based bilinear indices for computational discovery of novel trypanosomicidal drug-like compounds through virtual screening” (Eur J Med Chem, 2015).
